pEC50, pIC50: −log10 of the molar value. Bridge positions count the residues as written; N and C are the ends. Peptide text beside a SMILES is read from it.
Assays:
Melanocortin receptor 3 [1] = biological target: T1, Melanocortin receptor 3 (Mus musculus, UniProt P33033); experiment: Displacement of [125I]-hAGRP(87-132) from mouse Melanocortin 3 Receptor
How it was run: (§1)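 Whole HEK-293 cells stably expressing mouse receptor, plated a day before at 0.1–0.3 × 10^6 cells/well. Chloramine-T-iodinated [125I]hAGRP(87–132) at 100000 cpm/well displaced by ligand. Nonspecific binding defined with 10^-6 M hAGRP(87–132). IC50 from nonlinear least-squares fit, or percent specific binding displaced at 10 μM. Duplicate points, at least two independent experiments, SD reported.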

Melanocortin receptor 4 [2] = biological target: T2, Melanocortin receptor 4 (Mus musculus, UniProt P56450); experiment: Displacement of [125I]-hAGRP(87-132) from mouse Melanocortin 4 Receptor; how it was run: as §1
Melanocortin receptor 4 [3] = biological target: T2, Melanocortin receptor 4; experiment: Antagonistic activity against mouse Melanocortin 4 Receptor; format: functional; conditions: read-out: pA2 (converted)
How it was run: (§2)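 Same HEK-293 CRE/β-galactosidase cAMP reporter system as the agonist assay, with a 6 h stimulation in IBMX-containing medium and normalization to protein and forskolin. Antagonism measured as the dose-dependent shift of the MTII agonist response, ligand up to 10 μM. pA2 derived by Schild analysis. Mean ± SEM of at least three independent experiments.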

[4] = biological target: Melanocyte-stimulating hormone receptor (Mus musculus, UniProt Q01727); experiment: Agonistic activity against mouse Melanocortin 1 Receptor; format: functional
How it was run: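 HEK-293 cells stably expressing the receptor (G418 selection), transiently transfected with a CRE/β-galactosidase reporter. Lysates read with ONPG at OD405 and normalized to protein content and forskolin (10^-4 M) response. EC50 from nonlinear least-squares fit, at least three independent experiments.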

Melanocortin receptor 3 [5] = biological target: T1, Melanocortin receptor 3; experiment: Antagonistic activity against mouse Melanocortin 3 Receptor; format: functional; conditions: read-out: pA2 (converted); how it was run: as §2

T1 sequence (P33033 whole entry): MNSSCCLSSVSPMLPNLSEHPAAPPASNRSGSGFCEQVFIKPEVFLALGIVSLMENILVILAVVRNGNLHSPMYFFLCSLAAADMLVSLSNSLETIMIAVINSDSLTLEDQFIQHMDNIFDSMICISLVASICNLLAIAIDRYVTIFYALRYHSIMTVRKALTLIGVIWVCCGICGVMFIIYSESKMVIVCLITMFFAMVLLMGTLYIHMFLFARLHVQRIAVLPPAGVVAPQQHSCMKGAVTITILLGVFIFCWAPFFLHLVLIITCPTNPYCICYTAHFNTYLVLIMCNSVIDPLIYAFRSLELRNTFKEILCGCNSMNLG
T2 sequence (P56450 whole entry): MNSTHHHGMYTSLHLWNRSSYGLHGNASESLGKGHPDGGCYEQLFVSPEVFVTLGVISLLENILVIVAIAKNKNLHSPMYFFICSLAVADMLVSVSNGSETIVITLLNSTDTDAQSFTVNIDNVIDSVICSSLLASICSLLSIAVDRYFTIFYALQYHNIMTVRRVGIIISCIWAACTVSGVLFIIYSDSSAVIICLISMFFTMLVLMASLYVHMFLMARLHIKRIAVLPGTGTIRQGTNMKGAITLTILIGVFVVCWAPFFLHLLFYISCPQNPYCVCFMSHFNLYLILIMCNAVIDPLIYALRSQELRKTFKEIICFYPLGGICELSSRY
Sequence of Melanocyte-stimulating hormone receptor (Q01727 whole entry): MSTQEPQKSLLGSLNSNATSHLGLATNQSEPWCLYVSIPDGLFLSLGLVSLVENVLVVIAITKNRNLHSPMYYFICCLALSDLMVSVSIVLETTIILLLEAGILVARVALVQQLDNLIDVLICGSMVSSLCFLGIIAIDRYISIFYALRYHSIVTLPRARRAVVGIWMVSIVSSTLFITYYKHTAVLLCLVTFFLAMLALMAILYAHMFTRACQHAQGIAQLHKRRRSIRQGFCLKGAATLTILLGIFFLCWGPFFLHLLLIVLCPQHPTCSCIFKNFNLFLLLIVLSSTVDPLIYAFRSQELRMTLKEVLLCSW

SMILES | pIC50 (Melanocortin receptor 3 [1]) | pIC50 (Melanocortin receptor 4 [2]) | Kb (Melanocortin receptor 4 [3]) | pEC50 [4] | Kb (Melanocortin receptor 3 [5])
C[C@@H]1NC(=O)[C@H](CC(N)=O)NC(=O)[C@H](Cc2ccccc2)NC(=O)[C@H](Cc2ccccc2)NC(=O)[C@H](CCCNC(=N)N)NC(=O)[C@@H](NC(=O)[C@@H](N)Cc2ccc(O)cc2)CSSC[C@@H](C(=O)N[C@@H](Cc2ccc(O)cc2)C(N)=O)NC(=O)[C@H](Cc2ccccc2)NC1=O (H-YCRFFNAFCY-NH2; disulfide 2-9) | 4.93 | 6.56 | 0.158 µM | 5.29 | –
CC[C@@H]1NC(=O)[C@H](N)CSSC[C@@H](C(=O)N[C@@H](CCCN=C(N)N)C(=O)N[C@@H](CCCCN)C(=O)N[C@@H](CC(C)C)C(=O)O)NC(=O)[C@H](Cc2ccc(O)cc2)NC(=O)[C@H]2CSSC[C@H](NC(=O)[C@@H](Cc3ccc(O)cc3)NC(=O)[C@H](CC)NC(=O)[C@H]([C@@H](C)O)NC(=O)[C@@H](C)NC(=O)[C@H](CC)NC(=O)[C@@H]3CCCN3C(=O)[C@@H](CC(=O)O)NC1=O)C(=O)N[C@H](CCCN=C(N)N)C(=O)N[C@@H](Cc1ccccc1)C(=O)N[C@H](Cc1ccccc1)C(=O)N[C@@H](CC(N)=O)C(=O)N[C@H](C)C(=O)N[C@@H](Cc1ccccc1)C(=O)N2 | 6.85 | – | – | – | 0.158 µM
CC[C@@H]1NC(=O)[C@H]([C@@H](C)O)NC(=O)[C@H](C)NC(=O)[C@H](CC)NC(=O)[C@@H]2CCCN2C(=O)[C@H](CC(=O)O)NC(=O)[C@H](CC)NC(=O)[C@@H](N)CSSC[C@@H](C(=O)N[C@@H](CCCN=C(N)N)C(=O)N[C@@H](CCCCN)C(=O)N[C@@H](CC(C)C)C(=O)O)NC(=O)[C@H](Cc2ccc(O)cc2)NC(=O)[C@@H]2CSSC[C@H](NC(=O)[C@H](Cc3ccc(O)cc3)NC1=O)C(=O)N[C@@H](CCCN=C(N)N)C(=O)N[C@@H](Cc1ccccc1)C(=O)N[C@@H](Cc1ccccc1)C(=O)N[C@@H](CC(N)=O)C(=O)N[C@@H](C)C(=O)N[C@@H](Cc1ccccc1)C(=O)N2 | – | 8.00 | 0.0316 µM | 5.84 | –
